Data set [1] addresses T1, ATP-dependent translocase ABCB1 (Homo sapiens, UniProt P08183). As to the kind of experiment: Inhibition of MDR1 (unknown origin) expressed in MDCK cells assessed as reduction in ATP consumption after 2 hrs by ATPlite assay. Type of data set: cell-based. A digest of the protocol:
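ATP cell level depletion measured in MDCK-MDR1 cells. Means of three independent experiments, samples analysed in duplicate.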
(In general: Cellular ATP, detected with luciferase, serves as a proxy for viable cell number.)

Data set [2] deals with T2, Broad substrate specificity ATP-binding cassette transporter ABCG2 (Homo sapiens, UniProt Q9UNQ0).
T2 sequence (Q9UNQ0 whole entry): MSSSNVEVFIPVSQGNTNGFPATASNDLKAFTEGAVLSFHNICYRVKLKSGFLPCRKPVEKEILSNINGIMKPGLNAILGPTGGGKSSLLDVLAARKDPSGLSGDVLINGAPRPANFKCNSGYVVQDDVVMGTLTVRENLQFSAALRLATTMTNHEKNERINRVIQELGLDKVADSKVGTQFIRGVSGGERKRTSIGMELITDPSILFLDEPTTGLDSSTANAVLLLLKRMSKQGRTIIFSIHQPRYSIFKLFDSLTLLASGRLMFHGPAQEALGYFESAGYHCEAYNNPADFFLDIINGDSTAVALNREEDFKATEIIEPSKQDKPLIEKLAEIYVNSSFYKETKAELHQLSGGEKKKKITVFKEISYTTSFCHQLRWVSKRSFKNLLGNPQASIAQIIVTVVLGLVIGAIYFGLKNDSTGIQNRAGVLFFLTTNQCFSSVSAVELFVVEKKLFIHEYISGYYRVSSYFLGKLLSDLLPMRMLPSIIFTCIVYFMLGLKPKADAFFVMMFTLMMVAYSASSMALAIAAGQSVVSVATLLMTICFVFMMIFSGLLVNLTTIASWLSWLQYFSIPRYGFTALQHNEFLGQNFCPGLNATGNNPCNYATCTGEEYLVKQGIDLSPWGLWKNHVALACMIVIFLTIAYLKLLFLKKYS
As to the kind of experiment: Inhibition of BCRP (unknown origin) expressed in MDCK cells assessed as reduction in Hoechst 33342 efflux at 100 uM preincubated for 30 mins followed by Hoechst 3334 addition measured after 30 mins by fluorescence assay. Type of data set: cell-based. To be noted: 0.5 h. A digest of the protocol:
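Interference with BCRP-mediated transport of the fluorescent substrate Hoechst 33342. Not active defined at 100 μM. Means of three independent experiments, duplicate samples.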

Data set [3] has as its system MDCK. As to the kind of experiment: Downregulation of MDR1 protein expression in MDCK-MDR1 cells at 10 uM after 48 hrs by immunoblot analysis. The following applies: Canis lupus familiaris. The format is functional, cell-based. The gist of the method: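 Immunoblot of P-gp in MDCK-MDR1 cells treated at 10 μM for 48 h, with untreated cells as control. Protein extracted after incubation, actin used as loading control. Blot representative of 3 experiments.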

Data set [4] deals with T1, ATP-dependent translocase ABCB1. The data set is described as follows: Inhibition of MDR1 (unknown origin) expressed in MDCK cells assessed as reduction in calcein-AM efflux preincubated for 30 mins followed by calcein-AM addition measured after 30 mins by fluorescence assay. Type of data set: cell-based. A digest of the protocol: (§1)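 Competition with P-gp-mediated efflux of the pro-fluorescent substrate calcein-AM in MDCK-MDR1 cells, reported as EC50. Means of three independent experiments, samples in duplicate.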

Data set [5] deals with T3, Multidrug resistance-associated protein 1 (Homo sapiens, UniProt P33527). As to the kind of experiment: Inhibition of MRP1 (unknown origin) expressed in MDCK cells assessed as reduction in calcein-AM efflux preincubated for 30 mins followed by calcein-AM addition measured after 30 mins by fluorescence assay. The format is cell-based. A digest of the protocol: (§2)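 Interference with MRP1-mediated transport of pro-fluorescent calcein-AM, reported as EC50. Not active defined at 100 μM. Means of three independent experiments, duplicate samples.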

A short description of data set [6]: Efflux ratio of apparent permeability from basolateral to apical over apical to basolateral side in human Caco2 cells at 100 uM after 120 mins. Type of data set: ADME, cell-based. To be noted: Caco-2. The gist of the method:
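Bidirectional permeability across Caco-2 monolayers. Papp expressed as the basolateral-to-apical over apical-to-basolateral (BA/AB) ratio. Values from two independent experiments. A ratio >2 is read as substrate behaviour, <2 as inhibitor.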
On the technique in general: Caco-2 cells form a polarised layer with tight junctions and transporters.

For data set [7], the system named is MDCK. As to the kind of experiment: Cytotoxicity against MDCK cells over-expressing MDR1 at 0.1 to 25 uM after 48 to 72 hrs by MTT assay. The format is ADME, cell-based, Canis lupus familiaris. To be noted: dog. For orientation: Tetrazolium assays rely on reduction of a dye to a coloured formazan, in cell work by metabolically active cells.
The target in data set [8] is T1, ATP-dependent translocase ABCB1. As to the kind of experiment: Inhibition of MDR1 (unknown origin) expressed in MDCK cells assessed as increase in doxorubicin-induced cytotoxicity at 10 uM after 48 hrs by MTT assay relative to control. The arrangement: scale not given: the % may be the effect or the level left. The format is cell-based. The gist of the method: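 MDCK-MDR1 cells treated for 48 h with compound at 10 μM, alone or together with doxorubicin at 10 μM. Antiproliferative effect compared with doxorubicin 10 μM alone.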

Data set [9] has as its target T3, Multidrug resistance-associated protein 1. As to the kind of experiment: Inhibition of MRP1 (unknown origin) expressed in MDCK cells assessed as reduction in calcein-AM efflux at 100 uM preincubated for 30 mins followed by calcein-AM addition measured after 30 mins by fluorescence assay. Type of data set: cell-based. To be noted: 0.5 h. A digest of the protocol:
as §2

Data set [10] can be described thus: Inhibition of P-gp (unknown origin). The arrangement: species or system Homo sapiens. The gist of the method: as §1

SMILES strings stand for the structures. Active and inactive are the calls of the source.

T3 sequence (P33527 whole entry): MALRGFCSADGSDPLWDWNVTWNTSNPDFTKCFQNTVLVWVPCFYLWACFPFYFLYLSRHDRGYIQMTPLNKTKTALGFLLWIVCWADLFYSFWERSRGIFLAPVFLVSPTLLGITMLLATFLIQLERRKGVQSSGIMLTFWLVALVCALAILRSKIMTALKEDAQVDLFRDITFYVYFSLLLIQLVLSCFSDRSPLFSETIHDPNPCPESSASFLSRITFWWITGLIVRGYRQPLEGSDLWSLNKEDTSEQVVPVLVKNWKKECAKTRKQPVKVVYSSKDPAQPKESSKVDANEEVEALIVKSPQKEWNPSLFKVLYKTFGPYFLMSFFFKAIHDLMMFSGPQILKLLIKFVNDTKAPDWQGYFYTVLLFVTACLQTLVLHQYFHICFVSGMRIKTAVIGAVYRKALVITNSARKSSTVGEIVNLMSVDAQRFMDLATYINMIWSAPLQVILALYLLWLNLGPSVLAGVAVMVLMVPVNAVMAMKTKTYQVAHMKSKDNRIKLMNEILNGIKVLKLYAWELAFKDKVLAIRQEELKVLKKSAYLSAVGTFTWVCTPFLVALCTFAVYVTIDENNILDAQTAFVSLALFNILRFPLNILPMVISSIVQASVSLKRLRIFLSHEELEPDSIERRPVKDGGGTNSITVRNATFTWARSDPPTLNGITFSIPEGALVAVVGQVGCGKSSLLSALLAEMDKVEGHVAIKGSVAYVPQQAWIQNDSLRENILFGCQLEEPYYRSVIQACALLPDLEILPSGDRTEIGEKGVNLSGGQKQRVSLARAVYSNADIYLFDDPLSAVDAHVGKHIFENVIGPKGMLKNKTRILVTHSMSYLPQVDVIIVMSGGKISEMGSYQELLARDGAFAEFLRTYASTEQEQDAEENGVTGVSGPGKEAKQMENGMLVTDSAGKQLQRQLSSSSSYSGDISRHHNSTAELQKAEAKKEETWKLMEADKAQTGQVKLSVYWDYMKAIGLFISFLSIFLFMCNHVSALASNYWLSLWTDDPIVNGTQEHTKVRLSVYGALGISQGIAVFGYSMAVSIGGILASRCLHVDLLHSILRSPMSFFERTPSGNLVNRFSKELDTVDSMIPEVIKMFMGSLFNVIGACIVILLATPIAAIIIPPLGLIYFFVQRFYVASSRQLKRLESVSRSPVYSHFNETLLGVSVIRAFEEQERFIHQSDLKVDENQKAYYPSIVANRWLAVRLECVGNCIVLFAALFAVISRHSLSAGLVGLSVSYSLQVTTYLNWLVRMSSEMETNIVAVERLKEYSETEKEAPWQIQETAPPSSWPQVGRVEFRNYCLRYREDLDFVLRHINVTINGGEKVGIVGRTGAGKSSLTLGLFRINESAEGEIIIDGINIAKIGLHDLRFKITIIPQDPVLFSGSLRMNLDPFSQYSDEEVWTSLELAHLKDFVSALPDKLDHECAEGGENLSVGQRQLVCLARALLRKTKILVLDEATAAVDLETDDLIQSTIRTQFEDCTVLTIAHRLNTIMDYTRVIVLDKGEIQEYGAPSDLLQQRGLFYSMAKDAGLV
T1 sequence (P08183 whole entry): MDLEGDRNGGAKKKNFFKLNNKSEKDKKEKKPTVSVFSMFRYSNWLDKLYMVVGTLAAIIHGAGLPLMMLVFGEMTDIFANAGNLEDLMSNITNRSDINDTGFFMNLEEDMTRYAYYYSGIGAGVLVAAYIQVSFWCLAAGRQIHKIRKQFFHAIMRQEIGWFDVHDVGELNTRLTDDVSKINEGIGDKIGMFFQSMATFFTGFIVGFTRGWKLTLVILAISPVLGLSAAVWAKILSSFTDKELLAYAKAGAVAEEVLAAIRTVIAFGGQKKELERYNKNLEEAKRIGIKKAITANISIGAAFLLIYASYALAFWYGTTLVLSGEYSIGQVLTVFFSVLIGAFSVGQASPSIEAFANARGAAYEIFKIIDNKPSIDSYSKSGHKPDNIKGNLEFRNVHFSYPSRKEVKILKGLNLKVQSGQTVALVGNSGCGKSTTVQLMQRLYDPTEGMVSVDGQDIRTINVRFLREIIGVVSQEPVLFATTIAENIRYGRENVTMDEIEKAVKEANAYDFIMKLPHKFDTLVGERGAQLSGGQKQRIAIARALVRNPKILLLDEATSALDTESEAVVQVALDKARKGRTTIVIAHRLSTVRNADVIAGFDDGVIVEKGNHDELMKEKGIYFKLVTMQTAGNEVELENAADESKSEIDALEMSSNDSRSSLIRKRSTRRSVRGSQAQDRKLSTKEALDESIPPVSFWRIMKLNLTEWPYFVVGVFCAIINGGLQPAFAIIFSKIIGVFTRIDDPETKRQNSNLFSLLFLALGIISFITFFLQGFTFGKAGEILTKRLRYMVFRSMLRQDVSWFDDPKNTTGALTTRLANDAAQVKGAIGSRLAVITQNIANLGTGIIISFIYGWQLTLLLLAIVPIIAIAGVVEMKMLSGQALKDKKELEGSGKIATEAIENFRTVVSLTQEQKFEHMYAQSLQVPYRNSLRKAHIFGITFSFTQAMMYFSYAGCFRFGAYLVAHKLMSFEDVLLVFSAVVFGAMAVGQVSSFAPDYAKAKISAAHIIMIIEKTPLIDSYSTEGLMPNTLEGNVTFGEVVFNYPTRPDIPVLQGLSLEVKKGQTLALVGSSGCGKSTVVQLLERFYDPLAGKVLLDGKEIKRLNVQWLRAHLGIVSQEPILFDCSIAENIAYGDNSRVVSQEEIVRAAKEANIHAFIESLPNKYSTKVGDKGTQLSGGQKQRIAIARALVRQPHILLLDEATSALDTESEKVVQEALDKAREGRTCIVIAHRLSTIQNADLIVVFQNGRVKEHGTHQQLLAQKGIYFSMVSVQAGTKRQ

Consider `COc1cc2c(cc1OC)CN(Cc1ccc(-c3ccc(O)cc3OC)cc1)CC2`, for which the “inhibition (INH)” value was “Active” in data set [1] and “Not Active” in data set [2]. Besides, the outcome in the data set on MDCK [3] was inactive. The 50% effective concentration (EC50) in [4] is 1.86 µM; in [5], 62 µM. Also, in data set [6], the efflux ratio at 2 h, 100 µM came out at 3.5. The Activity entry in the data set on MDCK [7] is “Non-Toxic”; in [8] it was 60%.
Turning to `COc1cc2c(cc1OC)CN(Cc1ccc(-c3ccc(O)c(F)c3)cc1)CC2`, the “inhibition (INH)” value was “Not Active” in data set [9], “Active” in data set [1] and “Not Active” in data set [2]. The concentration giving a half-maximal response (EC50) in data set [4] was 2.8 µM. Also, in data set [6], the efflux ratio at 2 h, 100 µM is 4.9.
As for `COc1cc2c(cc1OC)CN(Cc1ccc(-c3ccc(O)c(N)c3)cc1)CC2`, the “inhibition (INH)” value in data set [9] is “Not Active”; in data set [1], “Active”; in [2], “Not Active”. Further, in [4], the half-maximal effective concentration (EC50) is 6.9 µM. In addition, the efflux ratio at 2 h, 100 µM in [6] worked out at 7.5.
Regarding `COc1cc2c(cc1OC)CN(Cc1ccc(-c3ccc(O)cc3)cc1[N+](=O)[O-])CC2`, the “inhibition (INH)” value was “Not Active” in data set [9], “Active” in [1] and “Not Active” in [2]. The EC50 in data set [4] is 8.4 µM. Also, in data set [6], the efflux ratio at 2 h, 100 µM is 5.8.
On to `COc1cc(-c2ccc(CN3CCc4cc(OC)c(OC)cc4C3)cc2)ccc1O`, for which the “inhibition (INH)” value in data set [9] is “Not Active”; in [1], “Active”; in [2], “Not Active”. For the same molecule, the EC50 in data set [4] is 2 µM. Further, the efflux ratio at 2 h, 100 µM in data set [6] came out at 3.9.
In the case of `COc1cc2c(cc1OC)CN(Cc1ccc(-c3ccc(O)cc3)cc1F)CC2`, the results for the “inhibition (INH)” value in [9], in data set [1] and in [2] were “Not Active”, “Active” and “Not Active”, respectively. In data set [4], the half-maximal effective concentration (EC50) is 4.73 µM. In addition, the efflux ratio at 2 h, 100 µM in data set [6] was 4.1.
As for `COc1cc(-c2ccc(O)cc2)ccc1CN1CCc2cc(OC)c(OC)cc2C1`, the figures for the “inhibition (INH)” value in [9], in [1] and in data set [2] were “Not Active”, “Active” and “Not Active”, respectively. Further, the outcome in the data set on MDCK [3] was inactive. The EC50 in [4] is 1.6 µM. Moreover, in data set [6], the efflux ratio at 2 h, 100 µM was found to be 4.5. For the same molecule, the Activity result is reported as “Non-Toxic” in the data set with MDCK [7] and 15% in data set [8].
As to `COc1cc2c(cc1OC)CN(Cc1ccc(-c3ccc(O)cc3)cc1)CC2`, the “inhibition (INH)” value in [1] was “Active”. The outcome in the data set on MDCK [3] was inactive. The molecule also returned a concentration giving a half-maximal response (EC50) in data set [10] of 0.69 µM. Further, the Activity in [8] was determined as 20%.
`COc1cc2c(cc1OC)CN(Cc1ccc(-c3ccc(O)cc3)c(F)c1)CC2`: the results for the “inhibition (INH)” value in data set [9], in data set [1] and in data set [2] were “Not Active”, “Active” and “Not Active”, respectively. Moreover, the concentration giving a half-maximal response (EC50) in [4] is 6.2 µM. The efflux ratio at 2 h, 100 µM in [6] amounted to 3.7.
On to `COc1cc2c(cc1OC)CN(Cc1ccc(-c3ccc(O)c([N+](=O)[O-])c3)cc1)CC2`, for which the figures for the “inhibition (INH)” value in [1] and in [2] were “Active” and “Not Active”, respectively. Moreover, the results for the 50% effective concentration (EC50) in data set [4] and in data set [5] were 12.7 µM and 28.9 µM, respectively. Also, the efflux ratio at 2 h, 100 µM in data set [6] is 6.3.
For `COc1cc2c(cc1OC)CN(Cc1ccc(-c3ccc(O)cc3F)cc1)CC2`, the “inhibition (INH)” value in data set [9] was “Not Active”; in data set [1], “Active”; in data set [2] it was “Not Active”. Besides, the EC50 in [4] was 2.17 µM. The efflux ratio at 2 h, 100 µM in [6] stood at 4.5.
In the case of `COc1cc2c(cc1OC)CN(Cc1ccc(-c3ccc(O)cc3)c(OC)c1)CC2`, the “inhibition (INH)” value in [1] is reported as “Active”; in data set [2] it was “Not Active”. For the same molecule, the result in the data set on MDCK [3] was inactive. The values for the EC50 in data set [4] and in [5] were 1.51 µM and 38 µM, respectively. For the same molecule, the efflux ratio at 2 h, 100 µM in data set [6] was found to be 4.4. Also, the results for the Activity entry (in the data set with MDCK [7]; in data set [8]) were “Non-Toxic” and 15%, respectively.
With `COc1cc2c(cc1OC)CN(Cc1ccc(-c3ccc(O)cc3)c([N+](=O)[O-])c1)CC2`, the “inhibition (INH)” value in data set [9] is listed as “Not Active”; in [1] it was “Active”; in data set [2], “Not Active”. Besides, the EC50 in [4] is 15.2 µM. Moreover, the efflux ratio at 2 h, 100 µM in [6] amounted to 2.9.
Turning to `COc1cc2c(cc1OC)CN(Cc1ccc(-c3ccc(O)cc3[N+](=O)[O-])cc1)CC2`, the results for the “inhibition (INH)” value in data set [9], in data set [1] and in data set [2] were “Not Active”, “Active” and “Not Active”, respectively. Also, the 50% effective concentration (EC50) in [4] is 2.54 µM. Further, the efflux ratio at 2 h, 100 µM in [6] was found to be 11.2.
Consider `COc1cc2c(cc1OC)CN(Cc1ccc(-c3ccc(O)cc3N)cc1)CC2`, for which the “inhibition (INH)” value in data set [9] is given as “Not Active”; in data set [1], “Active”; in data set [2], “Not Active”. Further, the EC50 in [4] was 5.4 µM. For the same molecule, the efflux ratio at 2 h, 100 µM in data set [6] turned out to be 4.5.

The EC50 is the concentration needed to bring the measured effect to its halfway point. As a reminder, the efflux ratio is a quotient of directional permeabilities that is used to spot active efflux.

Values taken from ChEMBL document CHEMBL4257505, “New tetrahydroisoquinoline-based P-glycoprotein modulators: decoration of the biphenyl core gives selective ligands” (Medchemcomm, 2018).
